Source: ChEMBL document CHEMBL1148638, “Aminopyridine-based c-Jun N-terminal kinase inhibitors with cellular activity and minimal cross-kinase activity” (J Med Chem, 2006)

Key:
[1] = target: Hepatocyte growth factor receptor (Homo sapiens, UniProt P08581)
[2] = target: Fibroblast growth factor receptor (Homo sapiens, UniProt P22607+P11362+P22455+P21802); experiment: Inhibition of FGFR; type: protein assay
Outline: (§1)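 Recombinant tyrosine kinases were incubated 1 h with biotinylated peptide (0.5 µM), ATP (10 µM to 1 mM) and inhibitor in 2% DMSO. Buffer was 50 mM Hepes pH 7.4 with MgCl2, MnCl2 and vanadate. Detection was HTRF: Eu anti-pY antibody plus streptavidin-APC, read 60 min later. IC50 came from titration curves, converted to Ki by Cheng-Prusoff.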

[3] = target: BDNF/NT-3 growth factors receptor (Homo sapiens, UniProt Q16620); experiment: Inhibition of TrkB
Outline: (§2)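 Tyrosine kinases (recombinant, His/GST-purified or commercial) measured by HTRF: 0.5 µM biotinylated peptide, ATP 10 µM to 1 mM, inhibitor in 2% DMSO, 1 h in 50 mM Hepes pH 7.4 with MgCl2, MnCl2, Na3VO4, DTT, BSA. IC50 from six-point titrations; Ki via Cheng-Prusoff.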

[4] = target: T1, Calcium/calmodulin-dependent protein kinase type IV (Homo sapiens, UniProt Q16566); experiment: Inhibition of CaMK4
T1 sequence (Q16566 whole entry): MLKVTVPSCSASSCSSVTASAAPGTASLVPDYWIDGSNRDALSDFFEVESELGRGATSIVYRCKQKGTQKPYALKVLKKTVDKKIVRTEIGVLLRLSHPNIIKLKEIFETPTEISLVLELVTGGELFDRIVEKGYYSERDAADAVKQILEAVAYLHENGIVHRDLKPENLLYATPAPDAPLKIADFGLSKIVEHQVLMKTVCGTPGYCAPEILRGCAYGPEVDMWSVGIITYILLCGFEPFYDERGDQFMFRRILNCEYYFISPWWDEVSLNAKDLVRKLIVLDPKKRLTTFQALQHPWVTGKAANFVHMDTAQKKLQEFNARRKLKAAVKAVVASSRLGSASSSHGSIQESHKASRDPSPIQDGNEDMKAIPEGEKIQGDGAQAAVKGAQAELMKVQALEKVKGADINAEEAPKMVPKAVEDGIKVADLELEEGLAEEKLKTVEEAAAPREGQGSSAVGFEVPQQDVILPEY
Outline: (§3)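 Recombinant kinases were commercial, or baculovirus-expressed and purified by His-tag or GST affinity. Each was incubated 1 h with biotinylated substrate peptide (2 µM), γ-[33P]-ATP (5 µM) and inhibitor (3-10000 nM, 2% DMSO) in 25 mM Hepes pH 7.5, 10 mM MgCl2, Na3VO4. Reactions were stopped with EDTA/NaCl and read by streptavidin FlashPlate capture. IC50 came from titrations, converted to Ki by Cheng-Prusoff.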

[5] = target: Death-associated protein kinase 3 (Homo sapiens, UniProt O43293); experiment: Inhibition of ZipK
[6] = target: Tyrosine-protein kinase Blk (Homo sapiens, UniProt P51451)
[7] = target: Inhibitor of nuclear factor kappa-B kinase subunit beta (Homo sapiens, UniProt O14920); experiment: Inhibition of IKK-beta
Outline: as §3

[8] = target: Tyrosine-protein kinase JAK3 (Homo sapiens, UniProt P52333); experiment: Inhibition of JAK3
Outline: as §1

Activated CDC42 kinase 1 = Activated CDC42 kinase 1 (Homo sapiens, UniProt Q07912); experiment: Inhibition of CDC42
Outline: as §3

[9] = target: Tyrosine-protein kinase Fyn (Homo sapiens, UniProt P06241); experiment: Inhibition of Fyn
Outline: as §1

[10] = target: Tyrosine-protein kinase Lyn (Homo sapiens, UniProt P07948); experiment: Inhibition of Lyn
Outline: as §1

[11] = target: Tyrosine-protein kinase ABL1 (Homo sapiens, UniProt P00519); experiment: Inhibition of Abl
Outline: as §1

Insulin receptor = Insulin receptor (Homo sapiens, UniProt P06213)
[12] = target: Serine/threonine-protein kinase pim-2 (Homo sapiens, UniProt Q9P1W9); experiment: Inhibition of Pim2
[13] = target: Macrophage colony-stimulating factor 1 receptor (Homo sapiens, UniProt P07333); experiment: Inhibition of CSF1R
Outline: as §1

[14] = target: High affinity nerve growth factor receptor (Homo sapiens, UniProt P04629)
[15] = target: Proto-oncogene tyrosine-protein kinase Src (Homo sapiens, UniProt P12931); experiment: Inhibition of Src
Outline: as §2

[16] = target: Mast/stem cell growth factor receptor Kit (Homo sapiens, UniProt P10721); experiment: Inhibition of cKit
Outline: as §2

[17] = target: Receptor tyrosine-protein kinase erbB-2 (Homo sapiens, UniProt P04626); experiment: Inhibition of ErbB2
Outline: as §1

[18] = target: Tyrosine-protein kinase Lck (Homo sapiens, UniProt P06239)
[19] = target: Receptor-type tyrosine-protein kinase FLT3 (Homo sapiens, UniProt P36888); experiment: Inhibition of Flt3
Outline: as §1

[20] = target: Non-receptor tyrosine-protein kinase TYK2 (Homo sapiens, UniProt P29597); experiment: Inhibition of Tyk2
Outline: as §2

[21] = target: Tyrosine-protein kinase JAK2 (Homo sapiens, UniProt O60674); experiment: Inhibition of JAK2
Outline: as §1

[22] = target: Fibroblast growth factor receptor 3 (Homo sapiens, UniProt P22607); experiment: Inhibition of FGFR3
Outline: as §1

[23] = target: Vascular endothelial growth factor receptor 1 (Homo sapiens, UniProt P17948); experiment: Inhibition of Flt1
Outline: as §1

[24] = target: 3-phosphoinositide-dependent protein kinase 1 (Homo sapiens) (UniProt O15530); experiment: Inhibition of PDK1
[25] = target: T2, Serine/threonine-protein kinase Sgk1 (Homo sapiens, UniProt O00141); experiment: Inhibition of SGK
T2 sequence (O00141 whole entry): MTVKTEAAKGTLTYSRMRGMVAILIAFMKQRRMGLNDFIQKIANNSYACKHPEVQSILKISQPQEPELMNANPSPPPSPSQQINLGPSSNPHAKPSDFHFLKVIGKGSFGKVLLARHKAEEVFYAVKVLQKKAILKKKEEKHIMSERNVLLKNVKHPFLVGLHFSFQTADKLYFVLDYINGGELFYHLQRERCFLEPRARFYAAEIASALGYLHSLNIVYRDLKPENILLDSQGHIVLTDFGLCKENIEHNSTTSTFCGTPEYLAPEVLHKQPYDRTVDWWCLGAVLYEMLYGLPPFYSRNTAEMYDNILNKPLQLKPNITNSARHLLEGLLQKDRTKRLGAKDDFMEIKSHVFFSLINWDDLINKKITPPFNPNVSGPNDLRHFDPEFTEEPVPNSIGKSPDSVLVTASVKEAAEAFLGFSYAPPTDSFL

[26] = target: Serine/threonine-protein kinase PAK 4 (Homo sapiens, UniProt O96013); experiment: Inhibition of PAK4
Outline: as §3

BDNF/NT-3 growth factors receptor, sequence (Q16620 whole entry): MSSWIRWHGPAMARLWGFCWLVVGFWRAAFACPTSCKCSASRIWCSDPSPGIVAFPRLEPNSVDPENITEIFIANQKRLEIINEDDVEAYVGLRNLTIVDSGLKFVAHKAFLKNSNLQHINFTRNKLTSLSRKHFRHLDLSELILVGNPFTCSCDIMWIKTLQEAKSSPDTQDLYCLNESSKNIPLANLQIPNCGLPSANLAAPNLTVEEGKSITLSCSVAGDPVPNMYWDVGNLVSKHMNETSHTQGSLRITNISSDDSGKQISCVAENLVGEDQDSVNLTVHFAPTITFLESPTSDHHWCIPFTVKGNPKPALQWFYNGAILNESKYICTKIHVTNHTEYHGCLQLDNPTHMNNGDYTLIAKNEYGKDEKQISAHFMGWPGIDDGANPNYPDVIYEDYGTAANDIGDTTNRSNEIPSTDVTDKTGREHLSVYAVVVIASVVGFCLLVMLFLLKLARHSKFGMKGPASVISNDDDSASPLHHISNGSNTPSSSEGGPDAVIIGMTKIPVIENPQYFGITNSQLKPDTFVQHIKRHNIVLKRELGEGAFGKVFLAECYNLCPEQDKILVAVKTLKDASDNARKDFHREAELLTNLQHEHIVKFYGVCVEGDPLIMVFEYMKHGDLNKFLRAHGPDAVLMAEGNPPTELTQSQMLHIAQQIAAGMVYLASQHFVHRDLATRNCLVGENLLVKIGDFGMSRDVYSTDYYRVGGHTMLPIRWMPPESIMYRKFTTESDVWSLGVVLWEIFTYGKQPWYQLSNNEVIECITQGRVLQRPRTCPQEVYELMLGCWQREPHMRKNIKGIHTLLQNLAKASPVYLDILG
Death-associated protein kinase 3, sequence (O43293 whole entry): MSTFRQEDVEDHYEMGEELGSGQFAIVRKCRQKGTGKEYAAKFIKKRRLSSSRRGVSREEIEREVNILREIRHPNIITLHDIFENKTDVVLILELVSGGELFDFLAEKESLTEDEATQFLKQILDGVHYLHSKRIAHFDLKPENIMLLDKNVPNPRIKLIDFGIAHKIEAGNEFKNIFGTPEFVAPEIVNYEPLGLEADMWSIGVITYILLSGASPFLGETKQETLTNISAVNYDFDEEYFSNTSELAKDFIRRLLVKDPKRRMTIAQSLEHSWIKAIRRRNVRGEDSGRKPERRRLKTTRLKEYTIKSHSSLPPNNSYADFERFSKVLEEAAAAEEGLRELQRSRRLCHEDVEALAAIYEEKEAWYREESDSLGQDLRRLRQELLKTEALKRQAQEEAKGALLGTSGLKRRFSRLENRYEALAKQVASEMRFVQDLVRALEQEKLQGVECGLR
Fibroblast growth factor receptor 3, sequence (P22607 whole entry): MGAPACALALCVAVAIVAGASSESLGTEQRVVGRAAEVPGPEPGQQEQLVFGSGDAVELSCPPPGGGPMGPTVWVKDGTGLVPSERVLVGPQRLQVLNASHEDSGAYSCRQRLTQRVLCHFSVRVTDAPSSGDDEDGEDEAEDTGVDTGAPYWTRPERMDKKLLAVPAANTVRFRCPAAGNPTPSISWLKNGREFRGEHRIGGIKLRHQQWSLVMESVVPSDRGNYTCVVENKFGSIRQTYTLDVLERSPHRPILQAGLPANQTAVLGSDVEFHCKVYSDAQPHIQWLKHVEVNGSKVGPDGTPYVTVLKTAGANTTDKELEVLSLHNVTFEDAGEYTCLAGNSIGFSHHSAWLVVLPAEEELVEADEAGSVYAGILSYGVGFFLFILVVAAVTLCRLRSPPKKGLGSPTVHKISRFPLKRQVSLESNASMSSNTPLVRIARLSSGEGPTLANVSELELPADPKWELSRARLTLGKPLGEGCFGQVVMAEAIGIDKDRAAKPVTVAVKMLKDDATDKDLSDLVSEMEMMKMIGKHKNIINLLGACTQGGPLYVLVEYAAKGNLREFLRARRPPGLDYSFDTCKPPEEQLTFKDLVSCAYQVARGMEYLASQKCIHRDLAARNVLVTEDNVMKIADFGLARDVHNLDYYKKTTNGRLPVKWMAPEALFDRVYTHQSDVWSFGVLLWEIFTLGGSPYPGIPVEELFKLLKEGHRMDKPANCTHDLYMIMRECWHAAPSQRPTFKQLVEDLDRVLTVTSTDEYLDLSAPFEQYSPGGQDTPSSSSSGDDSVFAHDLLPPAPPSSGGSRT
Tyrosine-protein kinase JAK3, sequence (P52333 whole entry): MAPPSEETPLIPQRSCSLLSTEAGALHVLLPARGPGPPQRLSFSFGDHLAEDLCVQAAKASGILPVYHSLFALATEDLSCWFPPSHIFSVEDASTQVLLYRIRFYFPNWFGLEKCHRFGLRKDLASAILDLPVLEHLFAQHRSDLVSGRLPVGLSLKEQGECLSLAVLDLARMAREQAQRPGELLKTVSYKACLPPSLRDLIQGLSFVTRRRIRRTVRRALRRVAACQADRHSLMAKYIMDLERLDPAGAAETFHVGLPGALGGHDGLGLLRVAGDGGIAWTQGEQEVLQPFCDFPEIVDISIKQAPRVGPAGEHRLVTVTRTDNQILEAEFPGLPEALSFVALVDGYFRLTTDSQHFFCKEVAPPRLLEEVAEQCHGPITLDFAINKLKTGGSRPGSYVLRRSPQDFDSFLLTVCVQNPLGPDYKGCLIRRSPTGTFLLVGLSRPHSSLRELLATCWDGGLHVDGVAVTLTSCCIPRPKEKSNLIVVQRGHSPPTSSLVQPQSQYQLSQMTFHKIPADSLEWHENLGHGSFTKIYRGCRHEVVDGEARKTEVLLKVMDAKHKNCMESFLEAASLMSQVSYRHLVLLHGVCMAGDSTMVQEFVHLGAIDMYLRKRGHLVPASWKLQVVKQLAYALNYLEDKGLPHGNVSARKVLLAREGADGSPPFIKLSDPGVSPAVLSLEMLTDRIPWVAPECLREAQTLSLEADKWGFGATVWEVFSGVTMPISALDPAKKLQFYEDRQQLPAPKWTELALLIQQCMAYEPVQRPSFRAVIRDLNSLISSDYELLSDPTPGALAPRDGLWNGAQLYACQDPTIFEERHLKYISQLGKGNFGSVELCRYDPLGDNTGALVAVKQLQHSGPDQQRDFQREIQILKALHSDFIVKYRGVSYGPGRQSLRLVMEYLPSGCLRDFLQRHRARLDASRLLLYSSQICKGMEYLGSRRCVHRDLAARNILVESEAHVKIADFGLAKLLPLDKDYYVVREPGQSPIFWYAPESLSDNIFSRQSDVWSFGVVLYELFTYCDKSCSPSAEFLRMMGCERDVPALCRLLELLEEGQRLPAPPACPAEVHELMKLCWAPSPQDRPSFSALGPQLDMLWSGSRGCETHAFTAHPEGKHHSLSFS
Serine/threonine-protein kinase pim-2, sequence (Q9P1W9 whole entry): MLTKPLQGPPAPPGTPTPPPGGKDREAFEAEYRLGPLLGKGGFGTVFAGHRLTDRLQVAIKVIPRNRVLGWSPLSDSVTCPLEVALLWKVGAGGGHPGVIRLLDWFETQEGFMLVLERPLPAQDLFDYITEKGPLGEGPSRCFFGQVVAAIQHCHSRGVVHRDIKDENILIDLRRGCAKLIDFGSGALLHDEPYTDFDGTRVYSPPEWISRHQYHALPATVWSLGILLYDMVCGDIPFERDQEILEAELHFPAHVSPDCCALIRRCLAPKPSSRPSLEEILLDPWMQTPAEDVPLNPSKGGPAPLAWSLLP
Vascular endothelial growth factor receptor 1, sequence (P17948 whole entry): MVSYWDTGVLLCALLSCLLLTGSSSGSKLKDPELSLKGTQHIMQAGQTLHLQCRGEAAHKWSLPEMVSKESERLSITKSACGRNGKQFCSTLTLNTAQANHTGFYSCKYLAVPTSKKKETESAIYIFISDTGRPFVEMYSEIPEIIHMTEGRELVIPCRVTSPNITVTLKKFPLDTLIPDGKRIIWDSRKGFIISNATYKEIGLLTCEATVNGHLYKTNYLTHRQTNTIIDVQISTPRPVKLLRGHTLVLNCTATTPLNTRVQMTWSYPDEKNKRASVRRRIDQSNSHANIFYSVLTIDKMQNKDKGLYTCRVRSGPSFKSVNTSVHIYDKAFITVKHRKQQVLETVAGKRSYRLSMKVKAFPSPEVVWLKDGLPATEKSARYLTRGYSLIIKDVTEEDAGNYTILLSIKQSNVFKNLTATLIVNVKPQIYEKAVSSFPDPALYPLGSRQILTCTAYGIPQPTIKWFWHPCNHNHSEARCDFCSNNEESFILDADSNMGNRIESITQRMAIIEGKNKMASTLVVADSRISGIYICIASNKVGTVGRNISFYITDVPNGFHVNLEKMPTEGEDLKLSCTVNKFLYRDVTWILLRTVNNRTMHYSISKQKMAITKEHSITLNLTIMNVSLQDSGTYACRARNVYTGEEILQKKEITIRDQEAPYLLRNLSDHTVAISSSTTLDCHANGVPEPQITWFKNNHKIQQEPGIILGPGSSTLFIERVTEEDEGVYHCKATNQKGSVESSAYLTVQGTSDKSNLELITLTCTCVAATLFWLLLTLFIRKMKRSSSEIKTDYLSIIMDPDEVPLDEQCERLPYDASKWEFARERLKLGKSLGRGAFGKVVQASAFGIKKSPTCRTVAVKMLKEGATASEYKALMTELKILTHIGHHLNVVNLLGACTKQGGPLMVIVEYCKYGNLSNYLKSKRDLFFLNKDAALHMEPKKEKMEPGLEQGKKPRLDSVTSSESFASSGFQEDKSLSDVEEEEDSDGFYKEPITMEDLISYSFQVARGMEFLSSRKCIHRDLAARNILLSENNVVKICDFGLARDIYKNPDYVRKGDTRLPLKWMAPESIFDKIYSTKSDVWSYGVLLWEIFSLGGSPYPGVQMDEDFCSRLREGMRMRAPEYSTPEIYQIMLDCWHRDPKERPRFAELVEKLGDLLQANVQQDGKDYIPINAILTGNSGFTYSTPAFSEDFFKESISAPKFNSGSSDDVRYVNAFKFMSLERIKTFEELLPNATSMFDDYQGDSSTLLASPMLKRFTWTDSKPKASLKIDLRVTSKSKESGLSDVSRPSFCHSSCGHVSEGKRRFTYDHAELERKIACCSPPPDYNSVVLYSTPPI

`CC(=O)Nc1cc(N)c(C#N)c(-c2ccccc2)n1` gave a Ki [1] greater than 2900 nM, a Ki [2] greater than 4700 nM and a Ki [3] greater than 4500 nM. For the same molecule, the Ki [4] was greater than 8600 nM, the Ki [5] was greater than 1400 nM and the Ki [6] was greater than 1500 nM. The Ki [7] was greater than 3200 nM, the Ki [8] was greater than 1700 nM and the Ki (Activated CDC42 kinase 1) was greater than 9500 nM. It also gave a Ki [9] greater than 810 nM, a Ki [10] greater than 1700 nM and a Ki [11] greater than 710 nM. For the same molecule, the Ki (Insulin receptor) was greater than 5200 nM, the Ki [12] was greater than 1400 nM and the Ki [13] was greater than 2500 nM. The Ki [14] was greater than 2500 nM, the Ki [15] was greater than 1900 nM and the Ki [16] was greater than 1200 nM. It also gave a Ki [17] greater than 1400 nM, a Ki [18] greater than 2700 nM and a Ki [19] greater than 2500 nM. The Ki [20] was greater than 1900 nM, the Ki [21] was greater than 1500 nM and the Ki [22] was greater than 1900 nM. It also gave a Ki [23] greater than 440 nM, a Ki [24] greater than 3800 nM and a Ki [25] greater than 9400 nM. The Ki [26] was greater than 5500 nM.
